From ChEMBL document CHEMBL3588792, “Selective Acetamidine-Based Nitric Oxide Synthase Inhibitors: Synthesis, Docking, and Biological Studies” (ACS Med Chem Lett, 2015)
Active and inactive are the calls of the source. No cut-off for these calls is given here.

What was measured:
[1] = species on record: Rattus norvegicus; assay: Induction of NA-induced LPS-treated Sprague-Dawley rat mesenteric vascular artery vasoconstriction effect measured at 100 uM/30 mins preincubation relative to basal level; assay type: functional, organism-based
[2] = species on record: Rattus norvegicus; assay: Reduction of Ach-mediated NO-dependent precontracted Sprague-Dawley rat mesenteric vascular artery vasorelaxation measured at 100 uM/30 mins preincubation; assay type: functional, organism-based
Method in brief: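 Isolated SD rat mesenteric arteries precontracted with 10 μM NA to about 80% of maximal vasoconstriction. Preincubation 30 min at 100 μM, then dose-response to ACh (0.01–3 μM/30 s) for NO-dependent (eNOS-mediated) vasorelaxation, compared with control curve. Mean ± SEM of duplicates, four independent experiments; two-way repeated-measures ANOVA.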

[3] = molecular target: T1, Nitric oxide synthase, inducible (Mus musculus, UniProt P29477); assay: Inhibition of mouse recombinant iNOS using [3H]L-arginine substrate assessed as formation of [3H]L-citruline by liquid scintillation counting analysis
T1 sequence (P29477 whole entry): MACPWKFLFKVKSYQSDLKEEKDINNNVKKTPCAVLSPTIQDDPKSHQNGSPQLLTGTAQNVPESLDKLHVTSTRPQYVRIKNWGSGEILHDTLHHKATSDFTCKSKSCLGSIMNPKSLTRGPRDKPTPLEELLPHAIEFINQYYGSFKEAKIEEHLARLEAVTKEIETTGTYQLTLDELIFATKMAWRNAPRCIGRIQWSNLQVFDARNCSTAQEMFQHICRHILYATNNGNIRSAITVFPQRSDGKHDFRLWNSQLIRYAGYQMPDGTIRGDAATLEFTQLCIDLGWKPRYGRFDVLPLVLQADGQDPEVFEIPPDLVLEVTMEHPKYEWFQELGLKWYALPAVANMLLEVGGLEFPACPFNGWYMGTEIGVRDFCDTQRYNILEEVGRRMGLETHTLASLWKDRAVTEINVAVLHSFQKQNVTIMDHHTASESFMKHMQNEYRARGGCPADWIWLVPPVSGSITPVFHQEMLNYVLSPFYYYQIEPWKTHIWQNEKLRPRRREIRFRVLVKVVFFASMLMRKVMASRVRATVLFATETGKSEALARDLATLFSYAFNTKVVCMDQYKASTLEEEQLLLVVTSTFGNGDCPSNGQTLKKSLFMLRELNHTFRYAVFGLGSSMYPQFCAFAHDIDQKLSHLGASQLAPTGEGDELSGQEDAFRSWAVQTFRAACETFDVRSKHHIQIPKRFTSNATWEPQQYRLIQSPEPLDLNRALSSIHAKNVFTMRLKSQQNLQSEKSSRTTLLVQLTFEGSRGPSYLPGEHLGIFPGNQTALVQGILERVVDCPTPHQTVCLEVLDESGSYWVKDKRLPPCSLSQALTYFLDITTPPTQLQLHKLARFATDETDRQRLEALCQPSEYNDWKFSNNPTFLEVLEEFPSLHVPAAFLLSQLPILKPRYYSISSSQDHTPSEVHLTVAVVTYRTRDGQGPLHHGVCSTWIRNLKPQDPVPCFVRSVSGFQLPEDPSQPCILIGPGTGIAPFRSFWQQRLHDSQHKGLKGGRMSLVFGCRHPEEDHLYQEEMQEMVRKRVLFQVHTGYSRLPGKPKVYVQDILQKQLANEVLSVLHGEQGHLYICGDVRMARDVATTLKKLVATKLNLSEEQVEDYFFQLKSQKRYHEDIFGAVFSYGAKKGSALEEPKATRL
Method in brief: (§1)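 Recombinant enzyme inhibition was read as [3H]L-citrulline formed from [3H]L-arginine. Each inhibitor was tested at seven concentrations in triplicate, with IC50 given as mean ± SD. Selectivity is the eNOS IC50 divided by the iNOS IC50.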

[4] = molecular target: T2, Nitric oxide synthase 3 (Bos taurus, UniProt P29473); assay: Inhibition of bovine recombinant eNOS using [3H]L-arginine substrate assessed as formation of [3H]L-citruline by liquid scintillation counting analysis; method in brief: as §1
T2 sequence (P29473 whole entry): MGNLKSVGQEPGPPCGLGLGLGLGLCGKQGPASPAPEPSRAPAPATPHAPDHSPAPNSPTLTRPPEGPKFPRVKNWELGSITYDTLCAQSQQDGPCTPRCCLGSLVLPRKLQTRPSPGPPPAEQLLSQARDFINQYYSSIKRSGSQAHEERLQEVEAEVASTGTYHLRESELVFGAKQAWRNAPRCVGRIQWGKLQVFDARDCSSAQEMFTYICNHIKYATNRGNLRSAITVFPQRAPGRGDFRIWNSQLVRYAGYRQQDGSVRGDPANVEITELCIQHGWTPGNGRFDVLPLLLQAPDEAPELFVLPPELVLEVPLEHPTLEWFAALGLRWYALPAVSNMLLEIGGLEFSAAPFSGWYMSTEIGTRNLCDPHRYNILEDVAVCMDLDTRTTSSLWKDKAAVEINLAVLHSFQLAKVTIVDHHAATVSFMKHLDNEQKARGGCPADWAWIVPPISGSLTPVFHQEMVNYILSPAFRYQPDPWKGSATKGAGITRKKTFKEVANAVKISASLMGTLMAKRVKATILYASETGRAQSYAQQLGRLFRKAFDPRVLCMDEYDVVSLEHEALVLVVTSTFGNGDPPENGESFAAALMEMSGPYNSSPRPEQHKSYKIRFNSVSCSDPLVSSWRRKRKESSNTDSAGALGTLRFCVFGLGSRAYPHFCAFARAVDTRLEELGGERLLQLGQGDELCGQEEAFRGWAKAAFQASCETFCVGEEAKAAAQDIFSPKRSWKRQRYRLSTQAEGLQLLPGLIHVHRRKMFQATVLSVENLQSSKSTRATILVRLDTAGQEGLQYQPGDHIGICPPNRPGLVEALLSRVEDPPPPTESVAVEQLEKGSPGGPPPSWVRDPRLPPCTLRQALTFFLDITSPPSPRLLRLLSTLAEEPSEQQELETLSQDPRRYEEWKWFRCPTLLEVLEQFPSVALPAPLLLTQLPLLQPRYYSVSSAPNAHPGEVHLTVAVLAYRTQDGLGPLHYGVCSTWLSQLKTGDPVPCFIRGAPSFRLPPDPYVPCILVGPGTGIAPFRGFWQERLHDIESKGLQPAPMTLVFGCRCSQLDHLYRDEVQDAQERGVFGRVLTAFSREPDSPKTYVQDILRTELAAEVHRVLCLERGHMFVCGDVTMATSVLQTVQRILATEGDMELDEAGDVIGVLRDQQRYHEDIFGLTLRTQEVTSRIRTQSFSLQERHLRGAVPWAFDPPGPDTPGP

[5] = Selectivity ratio of IC50 for bovine recombinant eNOS to IC50 for mouse recombinant iNOS
[6] = species on record: Rattus norvegicus; assay: Reduction of Ach-mediated NO-dependent precontracted Sprague-Dawley rat mesenteric vascular artery vasorelaxation measured up to 0.7 uM/30 mins preincubation; assay type: functional, organism-based
Method in brief: (§2)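 Mesenteric arteries were isolated from SD rats and precontracted to ~80% of maximal constriction with 10 μM NA. The inhibitor was preincubated for 30 min, then ACh dose-response curves were run (0.01–3 μM/30 s) against control, followed by L-NAME (100 μM). Data are mean ± SEM of duplicates from four independent experiments, analysed by two-way repeated-measures ANOVA.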

[7] = species on record: Rattus norvegicus; assay: Induction of NA-induced LPS-treated Sprague-Dawley rat mesenteric vascular artery vasoconstriction effect measured at 0.43 uM/30 mins preincubation; assay type: functional, organism-based
Method in brief: (§3)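 Mesenteric arteries came from SD rats injected with LPS. NA dose-response curves (10 nM–10 μM) were recorded before and after 30 min preincubation with inhibitor. Read-outs were peak perfusion pressure (mmHg) and duration as AUC (mmHg × sec). Data are mean ± SEM of duplicates from four independent experiments.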

[8] = species on record: Rattus norvegicus; assay: Induction of NA-induced LPS-treated Sprague-Dawley rat mesenteric vascular artery vasoconstriction effect measured at 0.43 uM/30 mins preincubation relative to basal level; assay type: functional, organism-based; method in brief: as §3
[9] = species on record: Rattus norvegicus; assay: Reduction of Ach-mediated NO-dependent precontracted Sprague-Dawley rat mesenteric vascular artery vasorelaxation measured at 1 to 1.2 uM/30 mins preincubation; assay type: functional, organism-based; method in brief: as §2
[10] = species on record: Rattus norvegicus; assay: Induction of NA-induced LPS-treated Sprague-Dawley rat mesenteric vascular artery vasoconstriction effect measured at 1 uM/30 mins preincubation; assay type: functional, organism-based; method in brief: as §3
[11] = species on record: Rattus norvegicus; assay: Reduction of Ach-mediated NO-dependent precontracted Sprague-Dawley rat mesenteric vascular artery vasorelaxation measured at 0.85 uM/30 mins preincubation; assay type: functional, organism-based; method in brief: as §2
[12] = species on record: Rattus norvegicus; assay: Induction of NA-induced LPS-treated Sprague-Dawley rat mesenteric vascular artery vasoconstriction effect measured at 100 uM/30 mins preincubation; assay type: functional, organism-based; method in brief: as §3
[13] = species on record: Rattus norvegicus; assay: Reduction of Ach-mediated NO-dependent precontracted Sprague-Dawley rat mesenteric vascular artery vasorelaxation measured at 0.43 uM/30 mins preincubation; assay type: functional, organism-based; method in brief: as §2
[14] = species on record: Rattus norvegicus; assay: Induction of NA-induced LPS-treated Sprague-Dawley rat mesenteric vascular artery vasoconstriction effect measured at 1 uM/30 mins preincubation relative to basal level; assay type: functional, organism-based; method in brief: as §3
[15] = species on record: Rattus norvegicus; assay: Reduction of Ach-mediated NO-dependent precontracted Sprague-Dawley rat mesenteric vascular artery vasorelaxation measured at 1 uM/30 mins preincubation; assay type: functional, organism-based; method in brief: as §2

With `COC(=O)[C@@H](N)CCCNC(=N)N[N+](=O)[O-]` the Activity [1] was “Active” and the inhibition [2] was “Active”.

In the case of `CC(=N)NCc1cccc(CNC(=O)CN)c1`, the IC50 [3] is reported as > 10 µM.

For `CC(=N)NCc1cccc(CNC(=O)c2ccc(C(=O)O)cc2)c1`, the IC50 [4] was 90.8 µM, the IC50 [3] was 0.165 µM and the Ratio IC50 [5] was 550.

For `CC(=N)NCc1cccc(CNC(=O)CCC(=O)O)c1`, the inhibition [6] was “inactive”, the Activity [7] was “Active” and the Activity [8] was “Active”. For the same compound, the Activity [9] was “Active”, the Activity [10] was “Active” and the IC50 [4] was > 1000 µM. For the same compound, the inhibition [2] was “inactive”, the Activity [11] was “Active” and the Activity [12] was “Active”. The IC50 [3] was 0.428 µM, the Ratio IC50 [5] was > 2300 and the inhibition [13] was “inactive”.

For `CC(=N)NCc1cccc(CNC(=O)CC(=O)O)c1`, the IC50 [3] was > 10 µM.

Compound `CC(=N)NCc1cccc(CNCc2ccccc2[N+](=O)[O-])c1` has an IC50 [4] of 30 µM, an IC50 [3] of 0.1 µM and a Ratio IC50 [5] of 300.

`CC(=N)NCc1cccc(CN(Cc2ccc([N+](=O)[O-])cc2)Cc2ccc([N+](=O)[O-])cc2)c1` showed an IC50 [4] of 100 µM, an IC50 [3] of 0.5 µM and a Ratio IC50 [5] of 200.

In the case of `CC(=N)NCc1cccc(CNC(=O)CCCN)c1`, the IC50 [3] is reported as > 10 µM.

With `CC(=N)NCc1cccc(CNC(=O)CCN)c1` the IC50 [3] was > 10 µM.

In the case of `CC(=N)NCc1cccc(CN)c1` [1400W], the IC50 [3] is reported as 0.1 µM, the Activity [14] is reported as “Active” and the inhibition [15] is reported as “inactive”.
